MC4R ag barr: human MC4R agonism via beta-arrestin | U2OS MC4R beta-arrestin complementation, luminescence; percent of melanotan II response, DMSO zero | 360,000 tested, 0.98% active | activation, % at 8.9 µM;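 active = activation above a per-plate cutoff, the mean activation of sample wells on that plate plus 3 SD, cut at about 8% in these data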
TLR9-MyD88 block: inhibitors of human TLR9-MyD88 binding; 340,000 tested, 0.21% active; AID 504734; inhibition, % at 4.98 µM; CHO BLA complementation TLR9-MyD88, CCF4 FRET ratio; Q9NR96+Q99836;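 active = inhibition above the mean over all tested compounds plus 3 SD, cut at about 21% in these data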
Target sequence (Q99836 whole entry, looked up): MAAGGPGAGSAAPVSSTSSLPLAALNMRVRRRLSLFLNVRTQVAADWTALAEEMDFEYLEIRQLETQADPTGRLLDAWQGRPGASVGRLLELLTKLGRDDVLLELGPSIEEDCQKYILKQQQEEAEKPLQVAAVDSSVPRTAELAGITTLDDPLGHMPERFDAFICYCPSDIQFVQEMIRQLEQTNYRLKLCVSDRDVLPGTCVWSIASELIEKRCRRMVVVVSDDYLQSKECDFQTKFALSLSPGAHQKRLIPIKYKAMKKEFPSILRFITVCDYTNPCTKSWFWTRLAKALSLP
Target sequence (Q9NR96 whole entry, looked up): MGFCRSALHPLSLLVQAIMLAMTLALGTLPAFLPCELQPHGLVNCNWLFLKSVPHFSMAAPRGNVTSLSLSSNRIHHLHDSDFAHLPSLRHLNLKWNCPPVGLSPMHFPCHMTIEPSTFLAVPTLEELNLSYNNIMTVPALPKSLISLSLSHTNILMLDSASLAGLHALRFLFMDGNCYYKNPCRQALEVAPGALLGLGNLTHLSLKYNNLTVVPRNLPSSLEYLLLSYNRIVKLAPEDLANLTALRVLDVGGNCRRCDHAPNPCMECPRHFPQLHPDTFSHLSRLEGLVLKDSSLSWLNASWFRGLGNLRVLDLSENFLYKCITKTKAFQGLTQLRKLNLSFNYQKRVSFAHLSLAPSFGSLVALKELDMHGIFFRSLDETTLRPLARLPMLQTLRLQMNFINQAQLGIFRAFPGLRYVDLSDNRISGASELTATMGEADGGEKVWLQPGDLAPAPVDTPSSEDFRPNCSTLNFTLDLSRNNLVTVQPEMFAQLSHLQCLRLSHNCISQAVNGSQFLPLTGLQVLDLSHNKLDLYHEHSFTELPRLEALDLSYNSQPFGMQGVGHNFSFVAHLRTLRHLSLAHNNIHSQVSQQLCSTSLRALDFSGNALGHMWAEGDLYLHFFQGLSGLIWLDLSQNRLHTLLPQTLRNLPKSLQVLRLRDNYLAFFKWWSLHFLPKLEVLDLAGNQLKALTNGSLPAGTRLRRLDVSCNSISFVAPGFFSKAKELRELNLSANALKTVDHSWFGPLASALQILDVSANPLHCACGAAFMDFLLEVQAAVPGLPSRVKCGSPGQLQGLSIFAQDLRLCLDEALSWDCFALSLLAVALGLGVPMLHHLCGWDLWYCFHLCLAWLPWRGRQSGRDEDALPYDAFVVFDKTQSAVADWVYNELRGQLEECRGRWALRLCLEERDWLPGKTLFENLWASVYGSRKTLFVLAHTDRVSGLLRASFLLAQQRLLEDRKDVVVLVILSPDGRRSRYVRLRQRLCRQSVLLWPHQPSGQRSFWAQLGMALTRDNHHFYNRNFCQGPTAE
MC4R antag cAMP: antagonists of human melanocortin 4 receptor (MC4R). P32245. MC4R-expressing cells, MTII-stimulated cAMP, LANCE TR-FRET. inhibition, % at 6.5 µM. 360,000 tested, 0.48% active. AID 540295;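 active = inhibition above its plate's cutoff, the mean of tested wells on that plate plus 3 SD, cut at about 29% in these data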
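Material: human MC4R-expressing U2OS cells. Probe or stimulus: Melanotan II challenge. Dosing: 6.5 µM single dose. Times: 30-min compound, 1-h challenge, 1-h detection, room temperature. Technique: TR-FRET with Eu-cAMP and labeled anti-cAMP, 671 nm. Replication: singlicate.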
TLR4-MyD88 BLA: inhibitors of human TLR4-MyD88 binding | O00206+Q99836 | HeLa CL3-4 TLR4/MyD88 BLA complementation, FRET ratio | inhibition, % at 8.4 µM | 200,000 tested, 0.18% active; in the data active = inhibition above about 25%
NOD2-RIPK2 inh: inhibitors of human NOD2-RIPK2 interaction; O43353; CHO BLA complementation NOD2-RIPK2, CCF4 ratio; inhibition, % at 4.98 µM; 360,000 tested, 0.38% active; AID 624267; in the data active = inhibition above about 21%
TLR9-MyD88 cf: TLR9-MyD88 interaction inhibition, confirmation | shares compounds with TLR9-MyD88 block | CHO TLR9/MyD88 BLA complementation, CCF4 FRET ratio | inhibition, % at 4.98 µM | 680 tested, 51% active;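 active = mean inhibition across three repeats above about 21% taken from the earlier screen, limit read from the data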;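 also: blue over green emission ratio reports constitutive TLR9 MyD88 association via BLA complementation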
BLA counter-1: non-selective beta-lactamase inhibitors in TLR9-MyD88 counter-screen; shares compounds with TLR9-MyD88 block; CHO-BLA cells, CCF4 FRET ratio, BLA reporter; inhibition, % at 4.98 µM; 680 tested, 7% active; AID 540251;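 active = mean inhibition above a 50% cutoff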;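 also: counterscreen of TLR9-MyD88 hits on CMV-driven BLA in CHO-K1 cells; higher means less blue over green ratio so more BLA blockade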
TLR9 CHO cytotox: counter-screen for TLR9-MyD88 inhibitors: cytotoxicity in CHO cells | shares compounds with TLR9-MyD88 block | luminescence | inhibition, % at 4.98 µM | 680 tested, 39% active | AID 588336; in the data active = inhibition above about 11%
cAMP nonselect: counter-screen for MC4R antagonists: nonselective cAMP signaling inhibitors; AID 602193; shares compounds with MC4R antag cAMP; 1,600 tested, 26% active; inhibition, % at 6.5 µM; parental U2OS, forskolin cAMP, LANCE TR-FRET;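 active = mean inhibition over triplicates above the low-control well mean plus 3 SD, set per campaign, cut at about 13% in these data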;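 also: signal is single emission at 671 nm which falls as cellular cAMP rises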
MC4R antag conf: human MC4R cAMP antagonism confirmation | shares compounds with MC4R antag cAMP | MC4R-expressing cells, MTII-stimulated cAMP, TR-FRET | 1,600 tested, 27% active | inhibition, % at 6.5 µM | AID 602195; in the data active = inhibition above about 29%
NOD2-RIPK2 conf: confirmation of human NOD2-RIPK2 interaction inhibitors; shares compounds with NOD2-RIPK2 inh; inhibition, % at 4.98 µM; AID 624370; 1,200 tested, 70% active; CHO cells, NOD2-RIPK2 BLA complementation, CCF4 FRET;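 active = mean inhibition across replicates above a set limit taken from the earlier primary screen, cut at about 21% in these data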
BLA counter-2: counter-screen for NOD2-RIPK2 interaction inhibitors: BLA reporter. CHO BLA reporter, CCF4 FRET ratio, counterscreen. inhibition, % at 4.98 µM. shares compounds with NOD2-RIPK2 inh. AID 624371. 1,200 tested, 57% active;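 active = mean inhibition above the low-control mean inhibition plus three low-control SD, cut at about 11% in these data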
Hits are given with their value; 0 = inactive; - = no result shown. Only some compounds are listed: those with a hit (about 1.8% of all), similar ones and a draw of the others.

SMILES	MC4R ag barr	TLR9-MyD88 block	MC4R antag cAMP	TLR4-MyD88 BLA	NOD2-RIPK2 inh	TLR9-MyD88 cf	BLA counter-1	TLR9 CHO cytotox	NOD2-RIPK2 conf	BLA counter-2	others
Nc1cccc2c1C(=O)N(c1ccccc1)C2=O	0	28	0	-	45	0	0	0	43	46
Clc1ccccc1NN=Cc1ccccn1	0	0	0	-	0	-	-	-	-	-
Cc1ccc(OCCNC(=O)c2cncc(Br)c2)cc1C	0	0	0	0	0	-	-	-	-	-
C=C1C(=O)c2sccc2C(c2ccc(OC)c(OC)c2)C1COC(C)=O (centres undefined)	0	24	0	-	95	28	0	97	92	13
CCc1cc2c(=O)nc3n(c2s1)Cc1ccccc1/C3=C(/O)c1ccc(F)cc1	0	23	0	0	23	0	0	0	0	0
COc1ccc(C[C@@H]2OC3(C=CC(=O)C=C3)O[C@H]2Cc2ccc(OC)cc2)cc1	0	39	60	-	92	44	0	98	93	38	cAMP nonselect=35;MC4R antag conf=34
Cc1cccc(/C=C/C(=O)c2ccc([N+](=O)[O-])o2)c1	0	0	0	-	0	-	-	-	-	-
CCCC(=O)OCCNc1cc(Sc2nc3ccccc3[nH]2)c2nonc2c1[N+](=O)[O-]	0	32	0	0	75	68	0	98	92	43
O=C(NC1CCSC1=O)C1CC(=O)N(c2ccc(F)cc2)C1 (centres undefined)	0	0	0	-	0	-	-	-	-	-
CSCc1ccc(C(=O)NCc2ccc(C)cc2)cc1	0	0	0	0	0	-	-	-	-	-
O=C1C=CC2(C=C1)O[C@H](Cc1ccccc1)[C@@H](Cc1ccccc1)O2	0	26	0	-	89	39	0	99	91	29
CN(C(=O)COC(=O)c1ccc(S(=O)(=O)N2CCCCCC2)cc1)c1ccccc1	0	0	0	-	0	-	-	-	-	-
CCN(CC)c1ccc2c(Cl)c(Br)c(=O)oc2c1	0	92	0	91	95	89	91	52	100	96
COc1ccc(O)c(/C=N/NC(=S)Nc2cccc(S(=O)(=O)N(C)C)c2)c1	0	26	0	0	25	0	0	32	0	21
Nc1cccc2c1C(=O)N(C(=O)c1cccc(S(=O)(=O)N3CCCC3)c1)C2=O	0	23	0	0	22	0	0	0	28	35
O=C(CSc1nc2cc(Cl)ccc2s1)N1CCN(C(=O)c2ccco2)CC1	0	0	0	0	0	-	-	-	-	-
CCOC(=O)C1CCN(S(=O)(=O)c2c(Cl)ccc3nonc23)CC1	0	43	0	-	82	39	0	81	78	15
CCOc1ccc(OCCSc2nc(C)cc(=O)[nH]2)cc1	0	0	0	0	0	-	-	-	-	-
O=C1C=CC2(O[C@H](c3ccccc3)[C@@H](c3ccccc3)O2)[C@H](Sc2ccccc2O)C1	0	40	0	-	92	38	0	100	91	40
CCOc1ccc2cc(/C=C/C(=O)c3ccco3)c(Cl)nc2c1	0	29	0	36	27	0	0	0	0	0
Cc1ccc(/C=N/NC(=O)c2nnn(-c3nonc3N)c2CSc2ccccc2)s1	0	0	0	-	0	-	-	-	-	-
CCOC(=O)n1c(=O)n(Cc2c(Cl)cccc2Cl)c2ccccc21	0	24	0	0	23	0	0	0	29	27
CC(=O)Nc1ccc(NC(=O)CN2CCN(c3cccc(C(F)(F)F)c3)CC2)cc1	0	0	0	0	0	-	-	-	-	-
Cc1ccc2nc(NC(=O)c3cccc(-c4cc5ccccc5oc4=O)c3)sc2c1	-	-	-	0	-	-	-	-	-	-
CCOc1ccc(NC(=O)c2nnn(CC(=O)Nc3ccccc3OCC)c2N)cc1	0	0	0	0	0	-	-	-	-	-
SMILES	MC4R ag barr	TLR9-MyD88 block	MC4R antag cAMP	TLR4-MyD88 BLA	NOD2-RIPK2 inh	TLR9-MyD88 cf	BLA counter-1	TLR9 CHO cytotox	NOD2-RIPK2 conf	BLA counter-2	others
CC(C)N(Cc1ccccc1)C(=O)CN1C(=O)COc2ccc(S(=O)(=O)N3CCCCCC3)cc21	0	0	0	-	0	-	-	-	-	-
OCCCc1nc2n(n1)C(c1ccccc1)C=C(c1ccc(F)cc1)N2 (centres undefined)	0	39	0	0	51	21	0	0	40	45
O=C(CCC(=O)Nc1ccccc1)NCCO	0	0	0	0	0	-	-	-	-	-
CC(=O)N(C1=C(Cl)C(=O)c2ccccc2C1=O)C1CCCCC1	0	49	0	-	54	78	0	100	92	34
CC(=O)Oc1c(-c2ccc(Br)o2)oc2ccccc2c1=O	0	27	0	-	25	0	0	0	35	34
Nc1c(C(=O)Nc2ccccc2F)sc2nc(-c3cccnc3)ccc12	0	38	0	-	21	28	0	0	46	64
O=[N+]([O-])c1ccc(N(c2ccccc2)c2ccccc2)cc1	0	39	0	0	58	32	0	0	62	61
CCC(=O)Nc1sc(Cc2ccccc2)c(C)c1C(N)=O	0	0	0	0	0	-	-	-	-	-
CCOC(=O)Cn1c(COc2ccccc2OC)[n+](C)c2ccccc21	0	-	0	-	0	-	-	-	-	-
COc1ccc(CCNC(=O)[C@@H](NC(=O)N2CC(=O)Nc3ccccc32)C(C)C)cc1OC	0	0	0	-	0	-	-	-	-	-
COc1cc(C2CC(c3c(C)cc(C)[nH]c3=O)=NN2c2ccccc2F)cc(OC)c1OC (centres undefined)	0	23	0	-	41	0	0	0	35	47
COc1ccc(/C=C/c2cc(C(=O)O)c3ccccc3n2)cc1	0	24	0	-	48	0	0	14	0	13
Cc1nc2nc(C(F)(F)F)[nH]c2nc1C	0	0	0	-	0	-	-	-	-	-

Screening results from PubChem BioAssay.
